Activity calls are given as the source filed them. The rule behind the calls is not given here.
Key:
[1] = tested on: Canis familiaris; assay: Saluretic activity in the dog measured as concentration of Na+ in urinary excretion (2 animals/dose) at (dose 0.1 mg/Kg, po); assay type: functional, Canis lupus familiaris, Urine
Summary of the method: (§1)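 Male beagles trained to rest on a table and to accept stomach tube and catheter. Food withdrawn 24 h before, tap water ad libitum. Bladder emptied by catheter, then 20 mL/kg tap water by stomach tube. Catheterized hourly up to 8 h with 4 mL/kg water orally each time; first 2 h urine served as control. Oral dosing after second catheterization. Pooled 1–6 h urine; Na⁺/K⁺ by flame photometry, Cl⁻ argentometrically.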

[2] = tested on: Canis familiaris; assay: Saluretic activity in the dog measured as concentration of Na+ in urinary excretion (2 animals/dose) at (dose 0.4 mg/Kg, po); assay type: functional, Canis lupus familiaris, Urine; summary of the method: as §1
[3] = tested on: Canis familiaris; assay: Saluretic activity in the dog measured as concentration of Na+ in urinary excretion (2 animals/dose) at (dose 1.56 mg/Kg, po); assay type: functional, Canis lupus familiaris, Urine; summary of the method: as §1
[4] = tested on: Canis familiaris; assay: Saluretic activity in the dog measured as concentration of Na+ in urinary excretion (2 animals/dose) at (dose 6.25 mg/Kg, po); assay type: functional, Canis lupus familiaris, Urine; summary of the method: as §1
[5] = tested on: Canis familiaris; assay: Salidiuretic activity on the basis of the 1.56 mg/Kg po dog assay; compound was highly active; assay type: functional, organism-based; details: Canis lupus familiaris; Urine
[6] = tested on: Canis familiaris; assay: Saluretic activity in the dog measured as concentration of Cl - in urinary excretion (2 animals/dose) at (dose 0.4 mg/Kg, po); assay type: functional, Canis lupus familiaris, Urine
Summary of the method: (§2)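 Male beagles trained to the procedures, food withdrawn 24 h before, tap water ad libitum. Bladder emptied by catheter, then 20 mL/kg tap water by stomach tube, plus 4 mL/kg orally at each hourly catheterization up to 8 h. The first 2 h of urine served as control. Compound given orally after the second catheterization. Urine from 1–6 h post-dose pooled; Na⁺ and K⁺ by flame photometry, Cl⁻ argentometrically, in mequiv/kg.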

[7] = tested on: Canis familiaris; assay: Diuretic activity in the dog (2 animals/dose) at (dose 0.1 mg/Kg), when administered perorally; assay type: functional, Canis lupus familiaris, Urine
Summary of the method: (§3)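 Trained male beagles, fasted 24 h with tap water ad libitum. Bladder emptied by catheter, then 20 mL/kg tap water by stomach tube, with 4 mL/kg water at each hourly catheterization up to 8 h. The first 2 h of urine served as control. Oral dosing came after the second catheterization, and 1–6 h urine was pooled. Na⁺ and K⁺ were measured by flame photometry, Cl⁻ argentometrically, in mequiv/kg.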

[8] = tested on: Canis familiaris; assay: Diuretic activity in the dog (2 animals/dose) at (dose 0.4 mg/Kg), when administered perorally; assay type: functional, Canis lupus familiaris, Urine; summary of the method: as §3
[9] = tested on: Canis familiaris; assay: Diuretic activity in the dog (2 animals/dose) at (dose 1.56 mg/Kg), when administered perorally; assay type: functional, Canis lupus familiaris, Urine; summary of the method: as §3
[10] = tested on: Canis familiaris; assay: Diuretic activity in the dog (2 animals/dose) at (dose 6.25 mg/Kg), when administered perorally; assay type: functional, Canis lupus familiaris, Urine; summary of the method: as §3
[11] = tested on: Canis familiaris; assay: Saluretic activity in the dog measured as concentration of K+ in urinary excretion (2 animals/dose) at (dose 0.4 mg/Kg, po); assay type: functional, Canis lupus familiaris, Urine; summary of the method: as §2
[12] = tested on: Canis familiaris; assay: Saluretic activity in the dog measured as concentration of K+ in urinary excretion (2 animals/dose) at (dose 1.56 mg/Kg, po); assay type: functional, Canis lupus familiaris, Urine; summary of the method: as §1
[13] = tested on: Canis familiaris; assay: Saluretic activity in the dog measured as concentration of Cl - in urinary excretion (2 animals/dose) at (dose 6.25 mg/Kg, po); assay type: functional, Canis lupus familiaris, Urine; summary of the method: as §2
[14] = tested on: Canis familiaris; assay: Saluretic activity in the dog measured as concentration of K+ in urinary excretion (2 animals/dose) at (dose 0.1 mg/Kg, po); assay type: functional, Canis lupus familiaris, Urine; summary of the method: as §2
[15] = tested on: Canis familiaris; assay: Saluretic activity in the dog measured as concentration of K+ in urinary excretion (2 animals/dose) at (dose 6.25 mg/Kg, po); assay type: functional, Canis lupus familiaris, Urine; summary of the method: as §1
[16] = tested on: Canis familiaris; assay: Saluretic activity in the dog measured as concentration of Cl - in urinary excretion (2 animals/dose) at (dose 1.56 mg/Kg, po); assay type: functional, Canis lupus familiaris, Urine; summary of the method: as §2
[17] = tested on: Canis familiaris; assay: Saluretic activity in the dog measured as concentration of Cl - in urinary excretion (2 animals/dose) at (dose 0.1 mg/Kg, po); assay type: functional, Canis lupus familiaris, Urine; summary of the method: as §2
[18] = species on record: Rattus norvegicus; assay: Diuretic activity in the rats, determined by a modified Lipschitz test; assay type: functional, Urine
Summary of the method: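 Modified Lipschitz test: rats deprived of water 24 h, grouped in threes of similar weight in diuresis funnels. Oral dose of 50 mg/kg, suspended in 2% starch solution, by stomach tube.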

[19] = species on record: Rattus norvegicus; assay: Saluretic activity in the rat measured as concentration of chloride in urine; assay type: functional
Summary of the method: (§4)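 Rats deprived of food 24 h, water ad libitum, dosed 50 mg/kg by stomach tube as suspension in 2% starch, no extra water load. Groups of three in diuresis funnels; urine over first 5 h collected. Na⁺ and K⁺ by flame photometry, Cl⁻ argentometrically; expressed as mequiv/kg.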

[20] = species on record: Rattus norvegicus; assay: Saluretic activity in the rat measured as concentration of K+ in urine; assay type: functional; summary of the method: as §4
[21] = tested on: Rattus norvegicus; assay: Salidiuretic activity on the basis of the 50 mg/kg po rat assay; compound was highly active; assay type: functional, organism-based; set-up: dose 50 mg/kg; details: Urine
[22] = It is the ratio, measured as saluretic activity in the dog as concentration of Cl- in urinary excretion (dose 0.1 mg/Kg, po) to that of (Na++K+); assay type: functional, Urine; summary of the method: as §3
[23] = tested on: Canis familiaris; assay: It is the ratio, measured as saluretic activity in the dog as concentration of Na+ in urinary excretion (dose 1.56 mg/Kg, po) to that of K; assay type: functional, Canis lupus familiaris, Urine; summary of the method: as §3
[24] = It is the ratio, measured as saluretic activity in the dog as concentration of Na+ in urinary excretion (dose 6.25 mg/Kg, po) to that of K; assay type: functional, Urine; summary of the method: as §3
[25] = It is the ratio, measured as saluretic activity in the dog as concentration of Cl- in urinary excretion (dose 0.4 mg/Kg, po) to that of (Na++K+); assay type: functional, Urine; summary of the method: as §3
[26] = It is the ratio, measured as saluretic activity in the dog as concentration of Cl- in urinary excretion (dose 1.56 mg/Kg, po) to that of (Na++K+); assay type: functional, Urine; summary of the method: as §3
[27] = It is the ratio, measured as saluretic activity in the dog as concentration of Cl- in urinary excretion (dose 6.25 mg/Kg, po) to that of (Na++K+); assay type: functional, Urine; summary of the method: as §3
[28] = It is the ratio, measured as saluretic activity in the dog as concentration of Na+ in urinary excretion (dose 0.1 mg/Kg, po) to that of K; assay type: functional, Urine; summary of the method: as §3
[29] = It is the ratio, measured as saluretic activity in the dog as concentration of Na+ in urinary excretion (dose 0.4 mg/Kg, po) to that of K; assay type: functional, Urine; summary of the method: as §3
[30] = species on record: Rattus norvegicus; assay: Saluretic activity in the rat measured as concentration of Na+ in urine; assay type: functional; summary of the method: as §4
[31] = tested on: Canis familiaris; assay: Saluretic activity in the dog measured as concentration of Na+ in urinary excretion (2 animals/dose) at (dose 1.56 mg/Kg, perorally); assay type: functional, Canis lupus familiaris, Urine; summary of the method: as §1
[32] = tested on: Canis familiaris; assay: Salidiuretic activity in the dog measured as concentration of Cl - in urinary excretion (2 animals/dose) at (dose 1.56 mg/Kg, perorally); assay type: functional, Canis lupus familiaris, Urine; summary of the method: as §2
[33] = tested on: Canis familiaris; assay: Salidiuretic activity in the dog measured as concentration of K+ in urinary excretion (2 animals/dose) at (dose 1.56 mg/Kg, perorally); assay type: functional, Canis lupus familiaris, Urine; summary of the method: as §2

**Q.** For NS(=O)(=O)c1cc(S(=O)(=O)[O-])c(NCc2ccco2)cc1S(=O)(=O)C1CCCCC1.[Na+], which Saluretic activity [1] is on record?
**A.** 1.95 m equiv 6hr-1 kg-1

**Q.** What about the Saluretic activity [2] of the same compound?
**A.** 3.71 m equiv 6hr-1 kg-1

**Q.** What about the Saluretic activity [3] of the same compound?
**A.** 5.38 m equiv 6hr-1 kg-1

**Q.** And the Saluretic activity [4]?
**A.** 5.5 m equiv 6hr-1 kg-1

**Q.** And the Saldiuretic activity [5]?
**A.** Active

**Q.** What about the Saldiuretic activity [6] of the same compound?
**A.** 4.43 m equiv 6hr-1 kg-1

**Q.** And the Diuretic activity [7]?
**A.** 44.7 ml kg-1 6hr-1

**Q.** And the Diuretic activity [8]?
**A.** 59 ml kg-1 6hr-1

**Q.** What about the Diuretic activity [9] of the same compound?
**A.** 66.7 ml kg-1 6hr-1

**Q.** What about the Diuretic activity [10] of the same compound?
**A.** 73.5 ml kg-1 6hr-1

**Q.** What about the Saluretic activity [11] of the same compound?
**A.** 0.82 m equiv 6hr-1 kg-1

**Q.** And the Saldiuretic activity [12]?
**A.** 1.14 m equiv 6hr-1 kg-1

**Q.** And the Saldiuretic activity [13]?
**A.** 6.83 m equiv 6hr-1 kg-1

**Q.** What about the Saldiuretic activity [14] of the same compound?
**A.** 0.53 m equiv 6hr-1 kg-1

**Q.** What about the Saldiuretic activity [15] of the same compound?
**A.** 1.16 m equiv 6hr-1 kg-1

**Q.** And the Saldiuretic activity [16]?
**A.** 6.15 m equiv 6hr-1 kg-1

**Q.** What about the Saldiuretic activity [17] of the same compound?
**A.** 2.49 m equiv 6hr-1 kg-1

**Q.** And the Diuretic activity [18]?
**A.** 2.8 mL/kg

**Q.** And the Saluretic activity [19]?
**A.** 9.1 m equiv 5hr-1 kg-1

**Q.** And the Saluretic activity [20]?
**A.** 2.3 m equiv 5hr-1 kg-1

**Q.** What about the Saldiuretic activity [21] of the same compound?
**A.** Active

**Q.** What about the Ratio [22] of the same compound?
**A.** 1

**Q.** And the Ratio [23]?
**A.** 4.7

**Q.** What about the Ratio [24] of the same compound?
**A.** 4.7

**Q.** What about the Ratio [25] of the same compound?
**A.** 1

**Q.** What about the Ratio [26] of the same compound?
**A.** 0.95

**Q.** And the Ratio [27]?
**A.** 1

**Q.** And the Ratio [28]?
**A.** 3.7

**Q.** What about the Ratio [29] of the same compound?
**A.** 4.5

**Q.** What about the Saluretic activity [30] of the same compound?
**A.** 8.2 m equiv 5hr-1 kg-1

**Q.** Which results are given for NS(=O)(=O)c1cc(S(=O)(=O)[O-])c(NCCc2ccco2)cc1Cl.[Na+]?
**A.** Saluretic activity [31]: 0.56 m equiv 6hr-1 kg-1; Diuretic activity [9]: 29.3 ml kg-1 6hr-1; Saldiuretic activity [32]: 0.76 m equiv 6hr-1 kg-1; Saldiuretic activity [33]: 0.15 m equiv 6hr-1 kg-1; Diuretic activity [18]: 1.9 mL/kg; Saluretic activity [19]: 6.1 m equiv 5hr-1 kg-1; Saluretic activity [20]: 1.8 m equiv 5hr-1 kg-1; Saluretic activity [30]: 4.6 m equiv 5hr-1 kg-1

— ChEMBL document CHEMBL1122273, “5-sulfamoylorthanilic acids, a sulfonamide series with salidiuretic activity” (J Med Chem, 1983)
